Reference: ChEMBL document CHEMBL5376022, “Design, synthesis and biological evaluation of novel pyrimidine derivatives as bone anabolic agents promoting osteogenesis via the BMP2/SMAD1 signaling pathway” (RSC Med Chem, 2024)
Active and inactive are the calls of the source. No cut-off for these calls is given here.

Assays:
Calvarial osteoblast [1] = experiment: Induction of osteogenesis in BALB/c mouse calvarial osteoblast cells using PNPP as substrate assessed as increase in ALP activity at 0.1 to 10 nM measured after 48 hrs by spectrophotometry; format: functional, cell-based; conditions: Calvaria, dose 0.1-10 nM
In short: (§1)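 Neonatal BALB/c calvarial osteoblasts, 2 × 10³ cells per well, adhered 24 h, then exposed to compounds (1 pM to 1 μM range) in osteoblast differentiation medium for 48 h. Cells frozen overnight at −80 or −20 °C, thawed at 37 °C to expose ectoenzyme; p-nitrophenyl phosphate added and ALP activity read at 405 nm. Untreated cells as control.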

[2] = Induction of osteogenesis in BALB/c mouse MSC cells assessed as increase in mineral nodule formation at 0.1 nM treated for 21 days with compound refreshment for every 48 hrs by Alizarin red S staining based analysis relative to control; format: functional; conditions: time 21 day
In short: (§2)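 Bone marrow cells were flushed from the long bones of 6–8-week-old BALB/c mice and seeded at 2 × 10⁶ per well. Medium: 10% FBS, 100 nM dexamethasone, 50 μg mL⁻¹ ascorbic acid and 10 mM β-glycerophosphate. Compound and medium were renewed every 48 h for 21 days. Cells were fixed in 4% paraformaldehyde and stained with Alizarin red (pH 4.2). Stain was eluted with 10% cetylpyridinium chloride for 1 h and read at 595 nm versus control.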

Calvarial osteoblast [3] = experiment: Cytotoxicity in BALB/c mouse calvarial osteoblast cells at 0.001 to 1000 nM incubated for 48 hrs by MTT assay; format: toxicity, cell-based, Calvaria; conditions: 1 µM, dose 0.001-1000 nM
In short: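 Primary calvarial osteoblasts from 1–2 day old BALB/c pups (collagenase/dispase digests, α-MEM with 10% FBS) seeded at 2 × 10³ per well. MTT added for 4 h at 37 °C, formazan dissolved in DMSO, absorbance read at 570 nm.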

Calvarial osteoblast [4] = experiment: Induction of cell proliferation of BALB/c mouse calvarial osteoblast cells at 0.1 nM incubated for 48 hrs by MTT assay relative to control; format: functional, Calvaria
In short: (§3)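 Primary calvarial osteoblasts from 1–2-day-old neonatal BALB/c pups, released by dispase/collagenase digestion and grown in α-MEM with 10% FBS. Seeded at 2 × 10³ cells per well, treated after 24 h for 48 h in α-MEM with 5% FBS, 10 mM β-glycerophosphate and 50 μg mL⁻¹ ascorbic acid. MTT added for 4 h at 37 °C, formazan dissolved in DMSO, absorbance read at 570 nm versus untreated cells.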

Calvarial osteoblast [5] = experiment: Induction of osteogenesis in BALB/c mouse calvarial osteoblast cells assessed as increase in phosphorylated SMAD1 level at 1 to 100 pM incubated for 48 hrs by Western blot analysis; format: functional, cell-based; conditions: Calvaria, dose 1-100 pM
In short: (§4)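 Calvarial osteoblasts seeded at 10⁶ per well, treated after 24 h at 1 pM and 100 pM for 48 h. Lysed with protease and phosphatase inhibitors, protein by BCA; 30 μg resolved by SDS-PAGE, PVDF transfer, 5% BSA block. Primary antibodies to BMP2, SMAD1, phospho-SMAD1, RUNX2, type I col (1:1000) overnight at 4 °C; β-actin loading control; HRP chemiluminescence and densitometry.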

Calvarial osteoblast [6] = experiment: Induction of osteogenesis in BALB/c mouse calvarial osteoblast cells assessed as increase in type-1 col mRNA level at 1 to 100 pM by qPCR analysis; format: functional, cell-based; conditions: Calvaria, dose 1-100 pM
In short: (§5)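 BALB/c calvarial osteoblasts treated at 1 pM and 100 pM; RNA isolated, cDNA synthesized and RUNX2 and type 1 col transcripts measured by PCR.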

Mus musculus [7] = experiment: Induction of osteogenesis in BALB/c mouse model of drill hole defect at femur mid-diaphysis assessed as increase in callus formation at 1 to 10 mg/kg, po for 12 days by micro-CT analysis; format: functional, organism-based; conditions: dose 1-10 mg/kg, time 12.0 day
In short: (§6)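 Female BALB/c mice, 8–9 weeks, given a drill-hole defect at femur mid-diaphysis under intraperitoneal ketamine (45 mg kg⁻¹)/xylazine (5 mg kg⁻¹); ten per group. Oral dosing at 1, 5 or 10 mg kg⁻¹ began the day after injury for 12 days; PTH 20 μg kg⁻¹ per day as reference. Defect region scanned by μCT for BV/TV, Tb.Th and Tb.N.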

[8] = AUC (0 to infinity) in BALB/c mouse at 5 mg/kg, po measured for 0.83 to 24 hrs by LC-MS/MS analysis; format: ADME, organism-based; set-up: time upper 24 hrs, dose 5 mg/kg, time lower 0.83 hrs, route po; conditions: in vivo
[9] = Volume of distribution in BALB/c mouse at 5 mg/kg, po measured for 0.83 to 24 hrs by LC-MS/MS analysis; format: ADME, organism-based; conditions: in vivo, time 0.83-24 hrs
[10] = Stability in BALB/c mouse plasma assessed as compound remaining measured upto 6 hrs by RP-UHPLC analysis; format: ADME, cell-free; conditions: read-out: Stability
Mus musculus [11] = experiment: Induction of osteogenesis in BALB/c mouse model of drill hole defect at femur mid-diaphysis assessed as increase in type-1 col mRNA level at 5 to 10 mg/kg, po for 12 days by qPCR analysis; format: functional, organism-based; conditions: dose 5-10 mg/kg, time 12.0 day
[12] = Stability in SGF assessed as compound remaining measured upto 6 hrs by RP-UHPLC analysis; format: ADME; conditions: simulated gastric fluid (SGF), read-out: Stability
Calvarial osteoblast [13] = experiment: Induction of cell proliferation of BALB/c mouse calvarial osteoblast cells at 10 nM incubated for 48 hrs by MTT assay relative to control
[14] = Cmax in BALB/c mouse at 5 mg/kg, po measured for 0.83 to 24 hrs by LC-MS/MS analysis; format: ADME, organism-based; set-up: time 0.83-24 hrs, dose 5 mg/kg, route po; conditions: in vivo
Calvarial osteoblast [15] = experiment: Induction of osteogenesis in BALB/c mouse calvarial osteoblast cells assessed as increase in SMAD1 level at 1 to 100 pM incubated for 48 hrs by Western blot analysis; format: functional, cell-based; conditions: Calvaria, dose 1-100 pM; in short: as §4
[16] = MRT in BALB/c mouse at 5 mg/kg, po measured for 0.83 to 24 hrs by LC-MS/MS analysis; format: ADME, organism-based; conditions: in vivo, time 0.83-24 hrs
Mus musculus [17] = experiment: Induction of osteogenesis in BALB/c mouse model of drill hole defect at femur mid-diaphysis assessed as increase in trabecular thickness at 5 to 10 mg/kg, po for 12 days by micro-CT analysis; format: functional, organism-based; conditions: dose 5-10 mg/kg, time 12.0 day; in short: as §6
Calvarial osteoblast [18] = experiment: Induction of osteogenesis in BALB/c mouse calvarial osteoblast cells assessed as increase in RUNX2 level at 1 to 100 pM incubated for 48 hrs by Western blot analysis; format: functional, cell-based; conditions: Calvaria, dose 1-100 pM; in short: as §4
[19] = Induction of osteogenesis in BALB/c mouse MSC cells assessed as increase in mineral nodule formation at 0.001 nM treated for 21 days with compound refreshment for every 48 hrs by Alizarin red S staining based analysis relative to control; format: functional; conditions: time 21 day; in short: as §2
Mus musculus [20] = experiment: Induction of osteogenesis in BALB/c mouse model of drill hole defect at femur mid-diaphysis assessed as increase in trabecular number at 5 mg/kg, po for 12 days by micro-CT analysis; format: functional, organism-based; conditions: time 12.0 day; in short: as §6
[21] = Half life in BALB/c mouse at 5 mg/kg, po measured for 0.83 to 24 hrs by LC-MS/MS analysis; format: ADME, organism-based; conditions: in vivo, time 0.83-24 hrs
Mus musculus [22] = experiment: Induction of osteogenesis in BALB/c mouse model of drill hole defect at femur mid-diaphysis assessed as increase in bone volume/tissue volume fraction at 5 to 10 mg/kg, po for 12 days by micro-CT analysis; format: functional, organism-based; conditions: dose 5-10 mg/kg, time 12.0 day; in short: as §6
Mus musculus [23] = experiment: Induction of osteogenesis in BALB/c mouse model of drill hole defect at femur mid-diaphysis assessed as increase in BMP2 mRNA level at 5 to 10 mg/kg, po for 12 days by qPCR analysis; format: functional, organism-based; conditions: dose 5-10 mg/kg, time 12.0 day
Calvarial osteoblast [24] = experiment: Induction of osteogenesis in BALB/c mouse calvarial osteoblast cells assessed as increase in BMP2 level at 1 to 100 pM incubated for 48 hrs by Western blot analysis; format: functional, cell-based; conditions: Calvaria, dose 1-100 pM; in short: as §4
[25] = Clearance in BALB/c mouse at 5 mg/kg, po measured for 0.83 to 24 hrs by LC-MS/MS analysis; format: ADME, organism-based; conditions: in vivo, time 0.83-24 hrs
[26] = Stability in SPF assessed as compound remaining measured upto 6 hrs by RP-UHPLC analysis; format: physicochemical; conditions: read-out: Stability
[27] = Tmax in BALB/c mouse at 5 mg/kg, po measured for 0.83 to 24 hrs by LC-MS/MS analysis; format: ADME, organism-based; conditions: in vivo, time 0.83-24 hrs
Calvarial osteoblast [28] = experiment: Induction of osteogenesis in BALB/c mouse calvarial osteoblast cells using PNPP as substrate assessed as increase in ALP activity at 0.001 to 1000 nM measured after 48 hrs by spectrophotometry; format: functional, cell-based; conditions: Calvaria, dose 0.001-1000 nM; in short: as §1
Mus musculus [29] = experiment: Induction of osteogenesis in BALB/c mouse model of drill hole defect at femur mid-diaphysis assessed as increase in RUNX2 mRNA level at 5 to 10 mg/kg, po for 12 days by qPCR analysis; format: functional, organism-based; conditions: dose 5-10 mg/kg, time 12.0 day
Calvarial osteoblast [30] = experiment: Induction of osteogenesis in BALB/c mouse calvarial osteoblast cells assessed as increase in type-1 col level at 1 to 100 pM incubated for 48 hrs by Western blot analysis; format: functional, cell-based; conditions: Calvaria, dose 1-100 pM; in short: as §4
Mus musculus [31] = experiment: Induction of osteogenesis in BALB/c mouse model of drill hole defect at femur mid-diaphysis assessed as increase in calcein binding at fracture site at 5 mg/kg, po for 12 days by confocal microscopy; format: functional, organism-based; conditions: time 12.0 day
In short: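 Femur drill-hole model in female BALB/c mice, oral dosing 1–10 mg kg⁻¹ for 12 days from the day after injury. Calcein 20 mg kg⁻¹ in saline given i.p. 24 h before autopsy; undecalcified drill-hole region embedded in acrylic, 50 μm sections cut, and calcein intensity at the fracture site quantified.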

Mus musculus [32] = experiment: Induction of osteogenesis in BALB/c mouse model of drill hole defect at femur mid-diaphysis assessed as increase in extracellular matrix deposition at 1 to 10 mg/kg, po for 12 days by H and E staining based analysis; format: functional, organism-based; conditions: dose 1-10 mg/kg, time 12.0 day
In short: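 Drill-hole femur defect, female BALB/c mice, oral dosing 1–10 mg kg⁻¹ for 12 days. Injury-site tissue fixed 48 h in 4% paraformaldehyde, 48 h in 70% isopropanol, decalcified, paraffin-embedded; 5 μm transverse sections stained with H&E and imaged by bright-field microscopy.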

Calvarial osteoblast [33] = experiment: Induction of cell proliferation of BALB/c mouse calvarial osteoblast cells at 0.001 nM incubated for 48 hrs by MTT assay relative to control; format: functional, Calvaria; in short: as §3
Calvarial osteoblast [34] = experiment: Induction of osteogenesis in BALB/c mouse calvarial osteoblast cells assessed as increase in RUNX mRNA level at 1 to 100 pM by qPCR analysis; format: functional, cell-based; conditions: Calvaria, dose 1-100 pM; in short: as §5
Mus musculus [35] = experiment: Induction of osteogenesis in BALB/c mouse model of drill hole defect at femur mid-diaphysis assessed as increase in fracture healing at 1 to 10 mg/kg, po for 12 days by micro-CT analysis; format: functional, organism-based; conditions: dose 1-10 mg/kg, time 12.0 day; in short: as §6
[36] = Stability in SIF assessed as compound remaining measured upto 6 hrs by RP-UHPLC analysis; format: ADME; conditions: simulated intestinal fluid (SIF), read-out: Stability

Structure (SMILES): COc1cc(OC)c(-c2cc(-c3ccc(Br)cc3)nc(N)n2)cc1OC
- Activity (Calvarial osteoblast [1]): Active
- Activity [2]: ~23%
- Activity (Calvarial osteoblast [3]): Non-Toxic
- Activity (Calvarial osteoblast [4]): ~30%

Structure (SMILES): CCCCCC(=O)Nc1nc(-c2ccc(Br)cc2)c(Br)c(-c2cc(OC)c(OC)cc2OC)n1
- Activity (Calvarial osteoblast [5]): Active
- Activity (Calvarial osteoblast [6]): Active
- Activity (Mus musculus [7]): Active
- AUC [8]: 6.18006 ng·h/mL
- Vd [9]: 2113.99 L/kg
- remaining at 6 h [10]: > 85%
- Activity (Mus musculus [11]): Active
- remaining at 6 h [12]: > 50%
- Activity (Calvarial osteoblast [13]): ~23%
- Cmax [14]: 0.83 ng/mL
- Activity (Calvarial osteoblast [15]): Active
- MRT [16]: 18.1 h
- Activity (Mus musculus [17]): Active
- Activity (Calvarial osteoblast [18]): Active
- Activity [19]: ~40%
- Activity (Mus musculus [20]): Active
- half-life [21]: 747 min
- Activity (Mus musculus [22]): Active
- Activity (Mus musculus [23]): Active
- Activity (Calvarial osteoblast [24]): Active
- CL [25]: 117.84 L/h/kg
- remaining at 6 h [26]: > 85%
- Tmax [27]: 49.8 min
- Activity [2]: ~39%
- Activity (Calvarial osteoblast [3]): Non-Toxic
- Activity (Calvarial osteoblast [28]): Active
- Activity (Mus musculus [29]): Active
- Activity (Calvarial osteoblast [30]): Active
- Activity (Calvarial osteoblast [4]): ~31%
- Activity (Mus musculus [31]): Active
- Activity (Mus musculus [32]): Active
- Activity (Calvarial osteoblast [33]): ~32%
- Activity (Calvarial osteoblast [34]): Active
- Activity (Mus musculus [35]): Active
- remaining at 6 h [36]: > 50%

Structure (SMILES): COc1cc(OC)c(-c2nc(N)nc(-c3ccc(Cl)cc3)c2Cl)cc1OC
- Activity (Calvarial osteoblast [1]): Active
- Activity [2]: ~26%
- Activity (Calvarial osteoblast [3]): Non-Toxic
- Activity (Calvarial osteoblast [4]): ~29%
